Key:
Format in all cases: functional
[1] = Total radioactivity after 10 min irradiation at 360 nm
Procedure, shortened: (§1)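 Alternating poly(dA-dT)·poly(dA-dT), 1 mg (1.5 µmol base pairs) in 1 mL 10 mM Tris pH 7.2, with 0.3 µmol tritiated psoralen added in 95% EtOH. Irradiated 10 min at 10 °C. Polymer ethanol-reprecipitated, then digested sequentially with DNase II (pH 5, 37 °C), phosphodiesterase II (pH 7) and alkaline phosphatase (pH 7.8-8.0). Adducts resolved by reverse-phase HPLC (water-methanol gradient, pH 2.2 phosphate), with A254 and ³H scintillation counting.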

[2] = Furan monoadduct and diadduct distribution (products resulting from photoaddition with the nucleic acid poly (dA-dT)) after 10 min irradiation at 360 nm; procedure, shortened: as §1
[3] = Pyrone monoadduct distribution (product resulting from photoaddition with the nucleic acid poly (dA-dT)) after 10 min irradiation at 360 nm; procedure, shortened: as §1
[4] = Total radioactivity (pyrone monoadduct, furan monoadduct and diadduct resulting from photoaddition with the nucleic acid poly (dA-dT)) after 10 min irradiation at 360 nm; procedure, shortened: as §1

SMILES | Radioactivity [1] [%] | Radioactivity [2] [%] | Radioactivity [3] [%] | Radioactivity [4] [%]
COc1c2oc(C)cc2cc2c(C)cc(=O)oc12 | 96 | 94 | 2 | –
COc1c2occc2cc2c(C)cc(=O)oc12 | 96 | 94 | 2 | –
COc1c2oc(C)cc2cc2ccc(=O)oc12 | 90 | 73 | 17 | –
COc1c2occc2cc2ccc(=O)oc12 | – | 75 | 19 | 94

— ChEMBL document CHEMBL1122638, “8-Methoxypsoralen-nucleic acid photoreaction. Effect of methyl substitution on pyrone vs. furan photoaddition” (J Med Chem, 1984)
